# Measurements as given in ChEMBL document CHEMBL1135605, “Preparation and characterization of platinum(II) and (IV) complexes of 1,3-diaminepropane and 1,4-diaminebutane: circumvention of cisplatin resistance and DNA interstrand cross-link formation in CH1cisR ovarian tumor cells” (J Med Chem, 2002).
# Assays:
# PAM212 [1] = experiment: Compound was evaluated against normal Pam 212 cell line; format: functional, cell-based, Mus musculus
# Summary of the method: (§1)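 MTT cell survival assay. Compounds dissolved in 10 mM NaClO4 in distilled water, with 1 mg/mL stocks freshly prepared. Final concentrations 0–200 μM added to the cultures. Survival read 24 h later by absorbance at 520 nm. IC50 (concentration giving 50% cell killing) taken from % survival vs concentration curves. Run in quadruplicate.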
# CH1 [2] = experiment: Compound was evaluated against human Ovarian carcinoma cell line CH1cisR; format: functional, cell-based; summary of the method: as §1
# A2780 [3] = experiment: Compound was evaluated against human Ovarian carcinoma cell line A2780cisR; format: functional, cell-based; summary of the method: as §1
# CH1 [4] = experiment: Compound was evaluated against human Ovarian carcinoma cell line CH1; format: functional, cell-based; summary of the method: as §1
# PAM212 [5] = experiment: Compound was evaluated against transformed murine keratinocytes Pam 212-ras cell line; format: functional, cell-based, Mus musculus; summary of the method: as §1
# A2780 [6] = experiment: Compound was evaluated against human Ovarian carcinoma cell line A2780; format: functional, cell-based; summary of the method: as §1
Substance,IC50 (PAM212 [1]),IC50 (CH1 [2]),IC50 (A2780 [3]),IC50 (CH1 [4]),IC50 (PAM212 [5]),IC50 (A2780 [6])
"Cis-[Pt(1,3-diaminepropane)2(OH)2] 1,1-cyclobutanedicarboxylate",> 200 µM,> 200 µM,> 200 µM,> 200 µM,> 200 µM,> 200 µM
"Cis-[Pt(1,3-diaminebutane)2(O-Succinate)2]",> 200 µM,> 200 µM,> 200 µM,> 200 µM,> 200 µM,> 200 µM
"Cis-[Pt(1,3-diaminebutane)2] 1,1-cyclobutanedicarboxylate",> 200 µM,> 200 µM,> 200 µM,> 200 µM,> 200 µM,> 200 µM
"Cis-[Pt(1,3-diaminepropane)2] 1,1-cyclobutanedicarboxylate",> 200 µM,> 200 µM,> 200 µM,> 200 µM,> 200 µM,> 200 µM
"Cis-[Pt(1,3-diaminebutane)2(OH)2] 1,1-cyclobutanedicarboxylate",> 200 µM,> 200 µM,> 200 µM,> 200 µM,> 200 µM,> 200 µM
"Cis-[Pt(1,3-diaminepropane)2(O-Succinate)2]",> 200 µM,> 200 µM,> 200 µM,> 200 µM,> 200 µM,> 200 µM
"Cis-[Pt(1,3-diaminepropane)2(O-Maleate)2]",> 200 µM,> 200 µM,> 200 µM,> 200 µM,> 200 µM,> 200 µM
"Cis-[Pt(1,3-diaminebutane) 1,1-cyclobutanedicarboxylate]",100 µM,6 µM,0.74 µM,3.3 µM,42 µM,0.32 µM
"Cis-[Pt(1,3-diaminepropane) 1,1-cyclobutanedicarboxylate]",85 µM,8 µM,1 µM,4.5 µM,64 µM,0.3 µM
"Cis-[Pt(1,3-diaminepropane)2(O-Glutarate)2]",> 200 µM,> 200 µM,> 200 µM,> 200 µM,> 200 µM,> 200 µM
CARBOPLATIN,> 200 µM,185 µM,178 µM,52 µM,> 200 µM,18 µM
CISPLATIN,44 µM,25 µM,36 µM,6 µM,72 µM,2 µM
